Results published in ChEMBL document CHEMBL5241123, “Homopurine guanine-rich sequences in complex with N-methyl mesoporphyrin IX form parallel G-quadruplex dimers and display a unique symmetry tetrad” (Bioorg Med Chem, 2023).
The source made the active and inactive calls. The calls are words filed in the database; no cut-off is given here.

Columns and labels:
Type in all cases: nucleic-acid assay
[1] = test system: Quadruplex DNA; assay: Binding affinity to G-quadruplex homo-purine guanine-rich GA3 (AGGGAAAAGGGGAGGGAAAAGGGGA) DNA (unknown origin) at DNA:compound concentration ratio of 2:1 in 5K buffer by fluorescence titration based analysis
Summary of the method: (§1)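 Fluorescence titration at 20 °C in 5K buffer: ~1.0 μM NMM titrated with 140-270 μM annealed DNA to a final [DNA]/[NMM] of at least eight. Excitation 395-398 nm (UV-Vis isosbestic points), emission 560-720 nm. Single-component SVD, fit to 1:1, 1:2 and 2:1 models. Ka is the average of at least three trials.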

[2] = test system: Quadruplex DNA; assay: Binding affinity to G-quadruplex homo-purine guanine-rich GA1 (GAGGGAGGGAGGGAAAAGGGGA) DNA (unknown origin) at DNA:compound concentration ratio of 1:1 in 5K buffer by UV-Vis titration based analysis
Summary of the method: (§2)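 NMM (~3-4 μM, absorbance ~0.5, 1 cm cuvette) in 5K buffer (10 mM LiCaco pH 7.2, 95 mM LiCl, 5 mM KCl), titrated with DNA annealed in 5K buffer (170-470 μM, final [DNA]/[NMM] at least five), 2 min equilibration per addition, spectra 350-480 nm at 20 °C. SVD analysis, fit with NMM concentration fixed. Ka is the average of at least three trials.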

[3] = test system: Quadruplex DNA; assay: Binding affinity to G-quadruplex homo-purine guanine-rich GA3 (AGGGAAAAGGGGAGGGAAAAGGGGA) DNA (unknown origin) at DNA:compound concentration ratio of 2:1 in 5K buffer by UV-Vis titration based analysis; summary of the method: as §2
[4] = test system: Quadruplex DNA; assay: Stabilization and preservation of G-quadruplex homo-purine guanine-rich GA1 (GAGGGAGGGAGGGAAAAGGGGA) DNA (unknown origin) parallel structure conformation assessed as increase in enthalpy change associated with melting transition at 2 equivalents in 100K buffer by UV-Visible melting analysis; conditions: dose 2.0 equiv
Summary of the method: (§3)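 ~4 μM DNA with or without 2 eq. NMM in 100K buffer (10 mM LiCaco pH 7.2, 100 mM KCl), annealed then cooled slowly. UV-Vis melting 20-90 °C, 0.5 or 0.2 °C/min, signal at 295 nm corrected at 335 nm. Tm and ΔH from a two-state fit (hysteresis under 3 °C).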

[5] = test system: Quadruplex DNA; assay: Binding affinity to G-quadruplex homo-purine guanine-rich GA3 (AGGGAAAAGGGGAGGGAAAAGGGGA) DNA (unknown origin) at DNA:compound concentration ratio of 1:2 in 5K buffer by UV-Vis titration based analysis; summary of the method: as §2
[6] = test system: Quadruplex DNA; assay: Stabilization and preservation of G-quadruplex homo-purine guanine-rich GA3 (AGGGAAAAGGGGAGGGAAAAGGGGA) DNA (unknown origin) parallel structure conformation at 2 equivalents in 100K buffer by circular dichroism scan analysis; conditions: dose 2.0 equiv
Summary of the method: (§4)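 CD scans at 20 °C of ~4 μM annealed DNA, alone or with 2 eq. NMM, in 100K buffer. Range 220-330 nm, 1 cm cuvette, 2 nm bandwidth, five scans averaged.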

[7] = test system: Quadruplex DNA; assay: Stabilization and preservation of G-quadruplex homo-purine guanine-rich GA2 (GAGGGAGGGAAAAGGGGAGGGA) DNA (unknown origin) parallel structure conformation assessed as increase in enthalpy change associated with melting transition at 2 equivalents in 100K buffer by UV-Visible melting analysis; conditions: dose 2.0 equiv; summary of the method: as §3
[8] = test system: Quadruplex DNA; assay: Binding affinity to G-quadruplex homo-purine guanine-rich GA1 (GAGGGAGGGAGGGAAAAGGGGA) DNA (unknown origin) at DNA:compound concentration ratio of 2:1 in 5K buffer by fluorescence titration based analysis; summary of the method: as §1
[9] = test system: Quadruplex DNA; assay: Binding affinity to G-quadruplex homo-purine guanine-rich GA2 (GAGGGAGGGAAAAGGGGAGGGA) DNA (unknown origin) assessed as red shift at 3.3 uM in 5K buffer by circular dichroism scan analysis
[10] = test system: Quadruplex DNA; assay: Stabilization and preservation of G-quadruplex homo-purine guanine-rich GA3 (AGGGAAAAGGGGAGGGAAAAGGGGA) DNA (unknown origin) parallel structure conformation assessed as increase in enthalpy change associated with melting transition at 2 equivalents in 100K buffer by UV-Visible melting analysis; conditions: dose 2.0 equiv; summary of the method: as §3
[11] = test system: Quadruplex DNA; assay: Binding affinity to G-quadruplex homo-purine guanine-rich GA1 (GAGGGAGGGAGGGAAAAGGGGA) DNA (unknown origin) at DNA:compound concentration ratio of 1:2 in 5K buffer by fluorescence titration based analysis; summary of the method: as §1
[12] = test system: Quadruplex DNA; assay: Stabilization and preservation of G-quadruplex homo-purine guanine-rich GA1 (GAGGGAGGGAGGGAAAAGGGGA) DNA (unknown origin) parallel structure conformation assessed as increased homogeneity at 2 equivalents in 100K buffer by native PAGE analysis; conditions: dose 2.0 equiv
Summary of the method: (§5)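 Native 15% polyacrylamide gel in 1×TBE plus 10 mM KCl. Samples of ~50 μM DNA, alone or with 2 eq. NMM, in 100K buffer. Run 150 min at 150 V at room temperature after pre-running, with a dT15-dT57 ladder. Stains-All visualization.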

[13] = test system: Quadruplex DNA; assay: Stabilization and preservation of G-quadruplex homo-purine guanine-rich GA2 (GAGGGAGGGAAAAGGGGAGGGA) DNA (unknown origin) parallel structure conformation at 2 equivalents in 100K buffer by circular dichroism scan analysis; conditions: dose 2.0 equiv; summary of the method: as §4
[14] = test system: Quadruplex DNA; assay: Binding affinity to G-quadruplex homo-purine guanine-rich GA1 (GAGGGAGGGAGGGAAAAGGGGA) DNA (unknown origin) assessed as hypochromicity at 3.3 uM in 5K buffer by UV-Vis titration based analysis; summary of the method: as §2
[15] = test system: Quadruplex DNA; assay: Binding affinity to G-quadruplex homo-purine guanine-rich GA2 (GAGGGAGGGAAAAGGGGAGGGA) DNA (unknown origin) at DNA:compound concentration ratio of 1:1 in 5K buffer by UV-Vis titration based analysis; summary of the method: as §2
[16] = test system: Quadruplex DNA; assay: Binding affinity to G-quadruplex homo-purine guanine-rich GA1 (GAGGGAGGGAGGGAAAAGGGGA) DNA (unknown origin) at DNA:compound concentration ratio of 1:1 in 5K buffer by fluorescence titration based analysis; summary of the method: as §1
[17] = test system: Quadruplex DNA; assay: Binding affinity to G-quadruplex homo-purine guanine-rich GA3 (AGGGAAAAGGGGAGGGAAAAGGGGA) DNA (unknown origin) assessed as hypochromicity at 3.3 uM in 5K buffer by circular dichroism scan analysis
[18] = test system: Quadruplex DNA; assay: Binding affinity to G-quadruplex homo-purine guanine-rich GA2 (GAGGGAGGGAAAAGGGGAGGGA) DNA (unknown origin) at DNA:compound concentration ratio of 2:1 in 5K buffer by fluorescence titration based analysis; summary of the method: as §1
[19] = test system: Quadruplex DNA; assay: Binding affinity to G-quadruplex homo-purine guanine-rich GA1 (GAGGGAGGGAGGGAAAAGGGGA) DNA (unknown origin) at DNA:compound concentration ratio of 1:2 in 5K buffer by UV-Vis titration based analysis; summary of the method: as §2
[20] = test system: Quadruplex DNA; assay: Binding affinity to G-quadruplex homo-purine guanine-rich GA3 (AGGGAAAAGGGGAGGGAAAAGGGGA) DNA (unknown origin) at DNA:compound concentration ratio of 1:2 in 5K buffer by fluorescence titration based analysis; summary of the method: as §1
[21] = test system: Quadruplex DNA; assay: Binding affinity to G-quadruplex homo-purine guanine-rich GA2 (GAGGGAGGGAAAAGGGGAGGGA) DNA (unknown origin) at DNA:compound concentration ratio of 1:2 in 5K buffer by fluorescence titration based analysis; summary of the method: as §1
[22] = test system: Quadruplex DNA; assay: Stabilization and preservation of G-quadruplex homo-purine guanine-rich GA2 (GAGGGAGGGAAAAGGGGAGGGA) DNA (unknown origin) parallel structure conformation assessed as elimination of higher order species at 2 equivalents in 100K buffer by native PAGE analysis; conditions: dose 2.0 equiv; summary of the method: as §5
[23] = test system: Quadruplex DNA; assay: Binding affinity to G-quadruplex homo-purine guanine-rich GA3 (AGGGAAAAGGGGAGGGAAAAGGGGA) DNA (unknown origin) assessed as red shift at 3.3 uM in 5K buffer by circular dichroism scan analysis
[24] = test system: Quadruplex DNA; assay: Binding affinity to G-quadruplex homo-purine guanine-rich GA1 (GAGGGAGGGAGGGAAAAGGGGA) DNA (unknown origin) at DNA:compound concentration ratio of 2:1 in 5K buffer by UV-Vis titration based analysis; summary of the method: as §2
[25] = test system: Quadruplex DNA; assay: Binding affinity to G-quadruplex homo-purine guanine-rich GA3 (AGGGAAAAGGGGAGGGAAAAGGGGA) DNA (unknown origin) at DNA:compound concentration ratio of 1:1 in 5K buffer by UV-Vis titration based analysis; summary of the method: as §2
[26] = test system: Quadruplex DNA; assay: Binding affinity to G-quadruplex homo-purine guanine-rich GA2 (GAGGGAGGGAAAAGGGGAGGGA) DNA (unknown origin) at DNA:compound concentration ratio of 1:1 in 5K buffer by fluorescence titration based analysis; summary of the method: as §1
[27] = test system: Quadruplex DNA; assay: Stabilization and preservation of G-quadruplex homo-purine guanine-rich GA1 (GAGGGAGGGAGGGAAAAGGGGA) DNA (unknown origin) parallel structure conformation assessed as increase in melting temperature at 2 equivalents in 100K buffer by UV-Visible melting analysis; conditions: dose 2.0 equiv; summary of the method: as §3
[28] = test system: Quadruplex DNA; assay: Stabilization and preservation of G-quadruplex homo-purine guanine-rich GA3 (AGGGAAAAGGGGAGGGAAAAGGGGA) DNA (unknown origin) parallel structure conformation at 2 equivalents in 100K buffer by native PAGE analysis; conditions: dose 2.0 equiv; summary of the method: as §5
[29] = test system: Quadruplex DNA; assay: Binding affinity to G-quadruplex homo-purine guanine-rich GA1 (GAGGGAGGGAGGGAAAAGGGGA) DNA (unknown origin) assessed as red shift at 3.3 uM in 5K buffer by UV-Vis titration based analysis; summary of the method: as §2
[30] = test system: Quadruplex DNA; assay: Binding affinity to G-quadruplex homo-purine guanine-rich GA3 (AGGGAAAAGGGGAGGGAAAAGGGGA) DNA (unknown origin) at DNA:compound concentration ratio of 1:1 in 5K buffer by fluorescence titration based analysis; summary of the method: as §1
[31] = test system: Quadruplex DNA; assay: Stabilization and preservation of G-quadruplex homo-purine guanine-rich GA3 (AGGGAAAAGGGGAGGGAAAAGGGGA) DNA (unknown origin) parallel structure conformation assessed as increase in melting temperature at 2 equivalents in 100K buffer by UV-Visible melting analysis; conditions: dose 2.0 equiv; summary of the method: as §3
[32] = test system: Quadruplex DNA; assay: Stabilization and preservation of G-quadruplex homo-purine guanine-rich GA1 (GAGGGAGGGAGGGAAAAGGGGA) DNA (unknown origin) parallel structure conformation at 2 equivalents in 100K buffer by circular dichroism scan analysis; conditions: dose 2.0 equiv; summary of the method: as §4
[33] = test system: Quadruplex DNA; assay: Binding affinity to G-quadruplex homo-purine guanine-rich GA2 (GAGGGAGGGAAAAGGGGAGGGA) DNA (unknown origin) assessed as hypochromicity at 3.3 uM in 5K buffer by circular dichroism scan analysis
[34] = test system: Quadruplex DNA; assay: Stabilization and preservation of G-quadruplex homo-purine guanine-rich GA2 (GAGGGAGGGAAAAGGGGAGGGA) DNA (unknown origin) parallel structure conformation assessed as increase in melting temperature at 2 equivalents in 100K buffer by UV-Visible melting analysis; conditions: dose 2.0 equiv; summary of the method: as §3

CCC1=C(C)c2cc3c(C)c(CCC(=O)O)c(cc4nc(cc5[nH]c(cc1n2)c(C)c5CC)C(C)=C4CCC(=O)O)n3C
Ka [1]: 1.1 µM⁻¹ | Ka [2]: 0.19 µM⁻¹ | Ka [3]: 0.96 µM⁻¹ | deltaH [4]: 19.4 kcal/mol | Ka [5]: 0.1 µM⁻¹ | Activity [6]: Active | deltaH [7]: 15.1 kcal/mol | Ka [8]: 1.1 µM⁻¹ | Activity [9]: 21.3 nm | deltaH [10]: 3.35 kcal/mol | Ka [11]: 0.18 µM⁻¹ | Activity [12]: Active | Activity [13]: Active | Activity [14]: 21% | Ka [15]: 1.4 µM⁻¹ | Ka [16]: 0.4 µM⁻¹ | Activity [17]: 28% | Ka [18]: 3.7 µM⁻¹ | Ka [19]: 0.07 µM⁻¹ | Ka [20]: 0.2 µM⁻¹ | Ka [21]: 0.36 µM⁻¹ | Activity [22]: Active | Activity [23]: 21.4 nm | Ka [24]: 0.8 µM⁻¹ | Ka [25]: 0.24 µM⁻¹ | Ka [26]: 1 µM⁻¹ | ΔTm [27]: 14.6 °C | Activity [28]: Active | Activity [29]: 21 nm | Ka [30]: 0.4 µM⁻¹ | ΔTm [31]: 7 °C | Activity [32]: Active | Activity [33]: 19% | ΔTm [34]: 13.1 °C
